{"source": "ChEMBL document CHEMBL1212799", "about": "(2010)", "key": {"Pseudomonas aeruginosa [1]": {"system": "Pseudomonas aeruginosa", "assay": "fT>MIC in Pseudomonas aeruginosa isolate 1177 at 2 gram for every 8 hrs administered as 3 hrs infusion measured over 16-24 hrs in in vitro pharmcodynamic model", "type": "functional"}, "Klebsiella pneumoniae [2]": {"system": "Klebsiella pneumoniae", "assay": "Antibacterial activity against Klebsiella pneumoniae isolate 375 in vitro pharmacodynamic model", "type": "functional", "in_short": "(§1)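 Simulated peak 38.4 µg/ml, trough 3.04 µg/ml. CAMHB at 37°C, 10^6 CFU/ml from overnight culture, drug started at 0.5 h. Two treated models plus one growth control. Change in log10 CFU/ml over 24 h on blood agar. Detection limit 10^1 CFU/ml.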"}, "Klebsiella pneumoniae [3]": {"system": "Klebsiella pneumoniae", "assay": "fT>MIC in Klebsiella pneumoniae isolate 357 at 2 gram for every 8 hrs administered as 3 hrs infusion measured over 8-16 hrs in in vitro pharmcodynamic model", "type": "functional", "in_short": "(§2)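 Samples assayed by HPLC (linear 0.25–40 µg/ml). Time free drug stayed above the modal triplicate broth-microdilution MIC (CLSI) calculated for each 8-h interval.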"}, "Pseudomonas aeruginosa [4]": {"system": "Pseudomonas aeruginosa", "assay": "fT>MIC in Pseudomonas aeruginosa isolate 1038 at 2 gram for every 8 hrs administered as 3 hrs infusion measured over 8-16 hrs in in vitro pharmcodynamic model", "type": "functional"}, "Klebsiella pneumoniae [5]": {"system": "Klebsiella pneumoniae", "assay": "fT>MIC in Klebsiella pneumoniae isolate 377 at 2 gram for every 8 hrs administered as 3 hrs infusion measured over 8-16 hrs in in vitro pharmcodynamic model", "type": "functional"}, "Pseudomonas aeruginosa [6]": {"system": "Pseudomonas aeruginosa", "assay": "Antibacterial activity against Pseudomonas aeruginosa isolate 896 assessed as reduction of bacterial count at 16 ug/ml within 6 hrs in vitro pharmacodynamic model", "type": "functional"}, "Klebsiella pneumoniae [7]": {"system": "Klebsiella pneumoniae", "assay": "Antibacterial activity against Klebsiella pneumoniae isolate 360 assessed as reduction of bacterial count at 16 ug/ml within 6 hrs in vitro pharmacodynamic model", "type": "functional"}, "Pseudomonas aeruginosa [8]": {"system": "Pseudomonas aeruginosa", "assay": "fT>MIC in Pseudomonas aeruginosa isolate 1177 at 2 gram for every 8 hrs administered as 3 hrs infusion measured over 8-16 hrs in in vitro pharmcodynamic model", "type": "functional"}, "Klebsiella pneumoniae [9]": {"system": "Klebsiella pneumoniae", "assay": "fT>MIC in Klebsiella pneumoniae isolate 361 at 2 gram for every 8 hrs administered as 3 hrs infusion over 24 hrs in in vitro pharmcodynamic model", "type": "functional", "in_short": "as §2"}, "Pseudomonas aeruginosa [10]": {"system": "Pseudomonas aeruginosa", "assay": "fT>MIC in Pseudomonas aeruginosa isolate 988 at 2 gram for every 8 hrs administered as 3 hrs infusion measured over 8-16 hrs in in vitro pharmcodynamic model", "type": "functional"}, "Klebsiella pneumoniae [11]": {"system": "Klebsiella pneumoniae", "assay": "fT>MIC in Klebsiella pneumoniae isolate 353 at 2 gram for every 8 hrs administered as 3 hrs infusion measured over 8-16 hrs in in vitro pharmcodynamic model", "type": "functional, isoalte 353", "in_short": "as §2"}, "Klebsiella pneumoniae [12]": {"system": "Klebsiella pneumoniae", "assay": "fT>MIC in Klebsiella pneumoniae isolate 328A at 2 gram for every 8 hrs administered as 3 hrs infusion measured over 16-24 hrs in in vitro pharmcodynamic model", "type": "functional", "in_short": "as §2"}, "Klebsiella pneumoniae [13]": {"system": "Klebsiella pneumoniae", "assay": "fT>MIC in Klebsiella pneumoniae isolate 357 at 2 gram for every 8 hrs administered as 3 hrs infusion measured over 0-8 hrs in in vitro pharmcodynamic model", "type": "functional", "in_short": "as §2"}, "Klebsiella pneumoniae [14]": {"system": "Klebsiella pneumoniae", "assay": "fT>MIC in Klebsiella pneumoniae isolate 334 at 2 gram for every 8 hrs administered as 3 hrs infusion over 24 hrs in in vitro pharmcodynamic model", "type": "functional", "in_short": "as §2"}, "Pseudomonas aeruginosa [15]": {"system": "Pseudomonas aeruginosa", "assay": "Antibacterial activity against Pseudomonas aeruginosa isolate 1030 in vitro pharmacodynamic model", "type": "functional", "in_short": "as §1"}, "Klebsiella pneumoniae [16]": {"system": "Klebsiella pneumoniae", "assay": "fT>MIC in Klebsiella pneumoniae isolate 360 at 2 gram for every 8 hrs administered as 3 hrs infusion over 24 hrs in in vitro pharmcodynamic model", "type": "functional", "in_short": "as §2"}, "Klebsiella pneumoniae [17]": {"system": "Klebsiella pneumoniae", "assay": "Antibacterial activity against Klebsiella pneumoniae isolate 361 assessed as reduction of bacterial count at 64 ug/ml within 6 hrs in vitro pharmacodynamic model", "type": "functional"}, "Pseudomonas aeruginosa [18]": {"system": "Pseudomonas aeruginosa", "assay": "fT>MIC in Pseudomonas aeruginosa isolate 988 at 2 gram for every 8 hrs administered as 3 hrs infusion measured over 16-24 hrs in in vitro pharmcodynamic model", "type": "functional"}, "Klebsiella pneumoniae [19]": {"system": "Klebsiella pneumoniae", "assay": "fT>MIC in Klebsiella pneumoniae isolate 334 at 2 gram for every 8 hrs administered as 3 hrs infusion measured over 8-16 hrs in in vitro pharmcodynamic model", "type": "functional", "in_short": "as §2"}, "Pseudomonas aeruginosa [20]": {"system": "Pseudomonas aeruginosa", "assay": "Antibacterial activity against Pseudomonas aeruginosa isolate 762 assessed as reduction of bacterial count at 16 ug/ml within 6 hrs in vitro pharmacodynamic model", "type": "functional"}, "Klebsiella pneumoniae [21]": {"system": "Klebsiella pneumoniae", "assay": "fT>MIC in Klebsiella pneumoniae isolate 360 at 2 gram for every 8 hrs administered as 3 hrs infusion measured over 16-24 hrs in in vitro pharmcodynamic model", "type": "functional", "in_short": "as §2"}, "Klebsiella pneumoniae [22]": {"system": "Klebsiella pneumoniae", "assay": "Antibacterial activity against Klebsiella pneumoniae isolate 357 assessed as reduction of bacterial count at 16 ug/ml within 6 hrs in vitro pharmacodynamic model", "type": "functional"}, "Pseudomonas aeruginosa [23]": {"system": "Pseudomonas aeruginosa", "assay": "fT>MIC in Pseudomonas aeruginosa isolate 1030 at 2 gram for every 8 hrs administered as 3 hrs infusion measured over 0-8 hrs in in vitro pharmcodynamic model", "type": "functional"}, "Klebsiella pneumoniae [24]": {"system": "Klebsiella pneumoniae", "assay": "fT>MIC in Klebsiella pneumoniae isolate 360 at 2 gram for every 8 hrs administered as 3 hrs infusion measured over 8-16 hrs in in vitro pharmcodynamic model", "type": "functional", "in_short": "as §2"}, "Pseudomonas aeruginosa [25]": {"system": "Pseudomonas aeruginosa", "assay": "fT>MIC in Pseudomonas aeruginosa isolate 1030 at 2 gram for every 8 hrs administered as 3 hrs infusion measured over 8-16 hrs in in vitro pharmcodynamic model", "type": "functional"}, "Pseudomonas aeruginosa [26]": {"system": "Pseudomonas aeruginosa", "assay": "fT>MIC in Pseudomonas aeruginosa isolate 1177 at 2 gram for every 8 hrs administered as 3 hrs infusion over 24 hrs in in vitro pharmcodynamic model", "type": "functional"}, "Klebsiella pneumoniae [27]": {"system": "Klebsiella pneumoniae", "assay": "Antibacterial activity against Klebsiella pneumoniae isolate 334 assessed as reduction of bacterial count at 32 ug/ml within 6 hrs in vitro pharmacodynamic model", "type": "functional"}, "Pseudomonas aeruginosa [28]": {"system": "Pseudomonas aeruginosa", "assay": "fT>MIC in Pseudomonas aeruginosa isolate 762 at 2 gram for every 8 hrs administered as 3 hrs infusion measured over 0-8 hrs in in vitro pharmcodynamic model", "type": "functional"}, "Pseudomonas aeruginosa [29]": {"system": "Pseudomonas aeruginosa", "assay": "fT>MIC in Pseudomonas aeruginosa isolate 896 at 2 gram for every 8 hrs administered as 3 hrs infusion measured over 8-16 hrs in in vitro pharmcodynamic model", "type": "functional"}, "Pseudomonas aeruginosa [30]": {"system": "Pseudomonas aeruginosa", "assay": "Antibacterial activity against Pseudomonas aeruginosa isolate 1177 in vitro pharmacodynamic model", "type": "functional", "in_short": "as §1"}, "Klebsiella pneumoniae [31]": {"system": "Klebsiella pneumoniae", "assay": "Antibacterial activity against Klebsiella pneumoniae isolate 328A in vitro pharmacodynamic model", "type": "functional", "in_short": "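Inoculum 10^6 CFU/ml; dosing began 0.5 h after inoculation. Two treated models plus one untreated control per isolate; blood-agar counts; change in log10 CFU/ml over 24 h (detection limit 10^1); drug levels checked by HPLC.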"}, "Pseudomonas aeruginosa [32]": {"system": "Pseudomonas aeruginosa", "assay": "fT>MIC in Pseudomonas aeruginosa isolate 1038 at 2 gram for every 8 hrs administered as 3 hrs infusion over 24 hrs in in vitro pharmcodynamic model", "type": "functional"}, "Klebsiella pneumoniae [33]": {"system": "Klebsiella pneumoniae", "assay": "fT>MIC in Klebsiella pneumoniae isolate 354 at 2 gram for every 8 hrs administered as 3 hrs infusion measured over 8-16 hrs in in vitro pharmcodynamic model", "type": "functional", "in_short": "as §2"}, "Klebsiella pneumoniae [34]": {"system": "Klebsiella pneumoniae", "assay": "Antibacterial activity against Klebsiella pneumoniae isolate 375 assessed as reduction of bacterial count at 32 ug/ml within 6 hrs in vitro pharmacodynamic model", "type": "functional"}, "Klebsiella pneumoniae [35]": {"system": "Klebsiella pneumoniae", "assay": "fT>MIC in Klebsiella pneumoniae isolate 368 at 2 gram for every 8 hrs administered as 3 hrs infusion over 24 hrs in in vitro pharmcodynamic model", "type": "functional"}, "Klebsiella pneumoniae [36]": {"system": "Klebsiella pneumoniae", "assay": "fT>MIC in Klebsiella pneumoniae isolate 368 at 2 gram for every 8 hrs administered as 3 hrs infusion measured over 16-24 hrs in in vitro pharmcodynamic model", "type": "functional"}, "Klebsiella pneumoniae [37]": {"system": "Klebsiella pneumoniae", "assay": "fT>MIC in Klebsiella pneumoniae isolate 334 at 2 gram for every 8 hrs administered as 3 hrs infusion measured over 16-24 hrs in in vitro pharmcodynamic model", "type": "functional", "in_short": "as §2"}, "Klebsiella pneumoniae [38]": {"system": "Klebsiella pneumoniae", "assay": "fT>MIC in Klebsiella pneumoniae isolate 354 at 2 gram for every 8 hrs administered as 3 hrs infusion measured over 16-24 hrs in in vitro pharmcodynamic model", "type": "functional", "in_short": "as §2"}}}
{"smiles": "C[C@@H](O)[C@H]1C(=O)N2C(C(=O)O)=C(S[C@@H]3CN[C@H](C(=O)N(C)C)C3)[C@H](C)[C@H]12", "note": "[MEROPENEM]", "values": [{"measurement": "fT>MIC", "setting": "Pseudomonas aeruginosa [1]", "result": 78, "unit": "%"}, {"measurement": "MIC", "setting": "Klebsiella pneumoniae [2]", "result": 32, "unit": "µg/mL"}, {"measurement": "fT>MIC", "setting": "Klebsiella pneumoniae [3]", "result": 0, "unit": "%"}, {"measurement": "fT>MIC", "setting": "Pseudomonas aeruginosa [4]", "result": 100, "unit": "%"}, {"measurement": "fT>MIC", "setting": "Klebsiella pneumoniae [5]", "result": 100, "unit": "%"}, {"measurement": "log10cfu", "setting": "Pseudomonas aeruginosa [6]", "result": ">=3"}, {"measurement": "log10cfu", "setting": "Klebsiella pneumoniae [7]", "result": ">3"}, {"measurement": "fT>MIC", "setting": "Pseudomonas aeruginosa [8]", "result": 78, "unit": "%"}, {"measurement": "fT>MIC", "setting": "Klebsiella pneumoniae [9]", "result": 0, "unit": "%"}, {"measurement": "fT>MIC", "setting": "Pseudomonas aeruginosa [10]", "result": 50, "unit": "%"}, {"measurement": "fT>MIC", "setting": "Klebsiella pneumoniae [11]", "result": 59, "unit": "%"}, {"measurement": "fT>MIC", "setting": "Klebsiella pneumoniae [12]", "result": 78, "unit": "%"}, {"measurement": "fT>MIC", "setting": "Klebsiella pneumoniae [13]", "result": 12, "unit": "%"}, {"measurement": "fT>MIC", "setting": "Klebsiella pneumoniae [14]", "result": 16, "unit": "%"}, {"measurement": "MIC", "setting": "Pseudomonas aeruginosa [15]", "result": 8, "unit": "µg/mL"}, {"measurement": "fT>MIC", "setting": "Klebsiella pneumoniae [16]", "result": 47, "unit": "%"}, {"measurement": "log10cfu", "setting": "Klebsiella pneumoniae [17]", "result": ">3"}, {"measurement": "fT>MIC", "setting": "Pseudomonas aeruginosa [18]", "result": 38, "unit": "%"}, {"measurement": "fT>MIC", "setting": "Klebsiella pneumoniae [19]", "result": 0, "unit": "%"}, {"measurement": "log10cfu", "setting": "Pseudomonas aeruginosa [20]", "result": ">=3"}, {"measurement": "fT>MIC", "setting": "Klebsiella pneumoniae [21]", "result": 0, "unit": "%"}, {"measurement": "log10cfu", "setting": "Klebsiella pneumoniae [22]", "result": ">3"}, {"measurement": "fT>MIC", "setting": "Pseudomonas aeruginosa [23]", "result": 75, "unit": "%"}, {"measurement": "fT>MIC", "setting": "Klebsiella pneumoniae [24]", "result": 0, "unit": "%"}, {"measurement": "fT>MIC", "setting": "Pseudomonas aeruginosa [25]", "result": 78, "unit": "%"}, {"measurement": "fT>MIC", "setting": "Pseudomonas aeruginosa [26]", "result": 69, "unit": "%"}, {"measurement": "log10cfu", "setting": "Klebsiella pneumoniae [27]", "result": ">3"}, {"measurement": "fT>MIC", "setting": "Pseudomonas aeruginosa [28]", "result": 50, "unit": "%"}, {"measurement": "fT>MIC", "setting": "Pseudomonas aeruginosa [29]", "result": 63, "unit": "%"}, {"measurement": "MIC", "setting": "Pseudomonas aeruginosa [30]", "result": 8, "unit": "µg/mL"}, {"measurement": "MIC", "setting": "Klebsiella pneumoniae [31]", "result": 8, "unit": "µg/mL"}, {"measurement": "fT>MIC", "setting": "Pseudomonas aeruginosa [32]", "result": 69, "unit": "%"}, {"measurement": "fT>MIC", "setting": "Klebsiella pneumoniae [33]", "result": 56, "unit": "%"}, {"measurement": "log10cfu", "setting": "Klebsiella pneumoniae [34]", "result": ">3"}, {"measurement": "fT>MIC", "setting": "Klebsiella pneumoniae [35]", "result": 16, "unit": "%"}, {"measurement": "fT>MIC", "setting": "Klebsiella pneumoniae [36]", "result": 0, "unit": "%"}, {"measurement": "fT>MIC", "setting": "Klebsiella pneumoniae [37]", "result": 0, "unit": "%"}, {"measurement": "fT>MIC", "setting": "Klebsiella pneumoniae [38]", "result": 3, "unit": "%"}]}
